Wee1 stabilizer: blocks degradation of human Wee1 kinase | HeLa Luc-Wee1K328M stability, luciferase luminescence; 100% = proteasome inhibitor MG132 effect | reporter increase, % at 5 µM | 220,000 tested, 1.2% active | AID 1321;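 active = activation above the mean of all tested compounds plus 3 SD, set per screening run, cut at about 8.8% in these data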;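 also: cells exposed to compound for 20 h before luminescence read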
RBBP9 inh: human RBBP9 hydrolase inhibition. recombinant RBBP9, FP-Rh probe fluorescence polarization. 220,000 tested, 0.2% active. O75884. inhibition, % at 7.94 µM;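 active = inhibition above the campaign mean of all tested compounds plus 3 SD, cut at about 14% in these data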
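Measured by – fluorescence polarization · Test system – RBBP9 protein · Input – 2.5 µM RBBP9 dispensing solution, before mixing · Measure – percent inhibition from mP, scaled between DMSO and no-protein wells · Benchmarks – DMSO-treated enzyme wells and wells lacking RBBP9 · Times – preincubation 30 min plus labeling 45 min at 25 °C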
L929 necroptosis: L929 zVAD cell death inhibition; viability rescue, % at 10 µM; 220,000 tested, 0.38% active; L929 zVAD necroptosis rescue, ATP luminescence, 24 h; with zVAD 60 µM;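 active = activation, scaled between plate controls, above about 75%, limit read from the data; inactive = activation under that limit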
p97 inhibitor: blocks human p97 ATPase activity; P55072; recombinant p97 ATPase, Kinase-Glo ATP luminescence, 3 h; inhibition, % at 8 µM; 220,000 tested, 0.42% active; in the data active = inhibition above about 15%
Target sequence (P55072 whole entry, looked up): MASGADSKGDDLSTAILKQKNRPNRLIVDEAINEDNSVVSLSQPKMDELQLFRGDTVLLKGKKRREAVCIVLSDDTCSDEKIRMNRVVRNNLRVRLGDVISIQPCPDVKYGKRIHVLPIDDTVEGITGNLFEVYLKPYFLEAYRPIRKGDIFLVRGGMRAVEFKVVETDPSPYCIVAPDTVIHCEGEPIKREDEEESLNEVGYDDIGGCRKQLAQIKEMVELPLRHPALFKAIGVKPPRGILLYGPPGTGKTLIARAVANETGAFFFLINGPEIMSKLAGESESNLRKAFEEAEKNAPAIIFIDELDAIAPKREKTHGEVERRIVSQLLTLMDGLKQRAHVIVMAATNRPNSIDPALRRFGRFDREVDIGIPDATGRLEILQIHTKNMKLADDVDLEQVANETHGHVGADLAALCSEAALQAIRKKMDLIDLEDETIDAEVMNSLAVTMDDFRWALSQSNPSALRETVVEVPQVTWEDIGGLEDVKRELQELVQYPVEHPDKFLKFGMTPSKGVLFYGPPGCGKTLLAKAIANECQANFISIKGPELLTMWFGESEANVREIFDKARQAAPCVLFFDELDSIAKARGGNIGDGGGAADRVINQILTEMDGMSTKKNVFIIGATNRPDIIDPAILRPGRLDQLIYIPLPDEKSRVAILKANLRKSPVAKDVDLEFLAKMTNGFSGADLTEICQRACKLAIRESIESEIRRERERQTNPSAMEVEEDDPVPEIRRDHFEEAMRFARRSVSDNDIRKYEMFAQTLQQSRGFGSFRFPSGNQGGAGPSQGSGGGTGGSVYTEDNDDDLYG
TNF necrop inh: blocks TNF-alpha induced death of Jurkat FADD-/- cells | Jurkat FADD-/- TNF necroptosis rescue, ATP luminescence, 24 h; 0 = TNF only, 100 = no-TNF cells | activation (protection from cell death), % at 10 µM | 220,000 tested, 0.068% active;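 active = activation, meaning protection from cell death, of at least 50% relative to plate controls; inactive = activation below 50%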;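 also: necroptosis triggered by 40 ng/mL TNF-alpha added together with compound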
M18AAP inhibitor: blocks P. falciparum M18 aspartyl aminopeptidase. AID 1822. 290,000 tested, 1.2% active. recombinant PfM18AAP, H-Glu-NHMec fluorogenic cleavage. inhibition, % at 7.35 µM;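 active = inhibition above the campaign mean inhibition over all tested compounds plus 3 SD, cut at about 28% in these data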
Wee1 degr conf: human Wee1 degradation inhibition, confirmation. shares compounds with Wee1 stabilizer. HeLa Luc-Wee1K328M degradation, luminescence; vehicle 0%, proteasome-blocked wells 100%. activation, % at 5 µM. 1,100 tested, 4% active. AID 1410; in the data active = activation above about 8.9%
Hits are given with their value; i = inactive; nt = not tested or not shown. Hits are enriched below; roughly 2.7% of the tested compounds scored in any of these assays.

SMILES	Wee1 stabilizer	RBBP9 inh	L929 necroptosis	p97 inhibitor	TNF necrop inh	M18AAP inhibitor	Wee1 degr conf
COc1ccc(-c2noc(CNC(=O)CCCN3C(=O)[C@H]4CC=CC[C@H]4C3=O)n2)cc1	nt	nt	nt	nt	nt	i	nt
CCCOc1ccc(NC(=O)CC2Nc3ccccc3NC2=O)cc1 (centres undefined)	i	i	i	i	i	i	nt
COCCNC(=O)CSc1ccccc1C(=O)NC1CCCc2ccccc21 (centres undefined)	nt	nt	nt	nt	nt	i	nt
COC(=O)C1CCN(C(=O)/C=C/c2ccc(OC)cc2)CC1	11.1	i	i	i	i	i	10.3
O=C(NCC1CCCO1)C(c1cccnc1)N(C(=O)Cc1cccs1)c1ccccc1 (centres undefined)	16.9	i	i	i	i	i	i
O=C(NCc1ccc(OC(F)(F)F)cc1)C12CN(Cc3ccccc3)CC1C(c1cccc([N+](=O)[O-])c1)=NO2 (centres undefined)	26	i	i	i	i	i	i
COc1cccc(C2=NOC(C(=O)N3CCN(c4ccccc4)CC3)C2)c1OC (centres undefined)	31.1	i	i	i	i	i	i
Cc1ccc(C(=O)NC2CC(C)(C)NC(C)(C)C2)cc1C	11.9	i	i	i	i	i	i
CC(C)C(Nc1ccc(S(=O)(=O)N2CCOCC2)cc1[N+](=O)[O-])C(=O)O (centres undefined)	i	i	i	i	i	i	nt
COc1ccc(N(C)S(=O)(=O)c2cccc(C(=O)N(C)Cc3ccc(C)o3)c2)cc1	i	i	i	i	i	i	nt
COc1ccccc1-c1nnc(-c2ccc(N3CCOCC3)cc2)o1	14.5	i	i	i	i	i	i
O=C(NCc1ccc(F)cc1)c1ccccc1OCc1ccccc1	19.6	i	i	i	i	i	i
COc1cccc(CC(NC(C)=O)C(=O)NC2CCN(C(=O)c3ccc(Cl)cc3)CC2)c1OC (centres undefined)	nt	nt	nt	nt	nt	i	nt
CCOC(=O)CSc1nc2cc(C(F)(F)F)cnc2n1C	10.9	i	i	i	i	i	i
COCCn1cc(C(=O)NCCCN2CCC(C)CC2)c2c3ccccc3n(C)c2c1=O	13.6	i	i	i	i	i	i
O=C(c1ccc(S(=O)(=O)NCC2CCCO2)cc1)N1CCN(c2ccccc2F)CC1 (centres undefined)	26.2	i	i	i	i	i	i
Cc1cc(Cl)cc(C)c1OCCOCCNCc1ccccc1	nt	nt	nt	nt	nt	i	nt
Cc1ccc(S(=O)(=O)N(C)CCCC(=O)NC(C)(C)C)cc1	12.0	i	i	i	i	i	i
CC(=O)c1cccc(N(C(=O)CNC(=O)c2ccco2)C(C(=O)NCc2ccco2)c2ccccc2)c1 (centres undefined)	18.5	i	i	i	i	i	i
CC(=O)c1ccc(NC(=S)N2CCN(S(=O)(=O)c3ccc(F)cc3)CC2)cc1	nt	nt	nt	nt	nt	i	nt
Cc1nnc(NC(=O)Cn2cnc3c2c(=O)n(C)c(=O)n3C)s1	11.7	i	i	i	i	i	i
O=C(CCSCc1ccccc1F)NCc1cccs1	10.9	i	i	i	i	i	i
O=C(COC(=O)c1cc(=O)c2ccccc2o1)NC1CCCCC1	17	i	i	i	i	i	i
COc1ccc(N2CCC(CNC(=S)Nc3cccc(C)c3)C2)cc1 (centres undefined)	11.1	i	i	i	i	i	i
COc1cccc2cc(C(C)N(CCCN3CCOCC3)C(=S)Nc3ccc(C)c(C)c3)oc12 (centres undefined)	32.8	i	i	i	i	i	i
SMILES	Wee1 stabilizer	RBBP9 inh	L929 necroptosis	p97 inhibitor	TNF necrop inh	M18AAP inhibitor	Wee1 degr conf
COc1ccccc1N1CCN(C(=O)c2ccc(S(=O)(=O)N3CCCCCC3)cc2)CC1	10.9	i	i	i	i	i	i
CSc1nc2ccccc2c(=O)n1C1CCOC(C)(C)C1 (centres undefined)	i	i	i	i	i	i	nt
Cc1ccc(C(=O)NC(=O)CSc2nncn2C)cc1	nt	nt	nt	nt	nt	i	nt
COc1cc(CNCCCCO)ccc1OCc1ccccc1F	11.7	i	i	i	i	i	i
Cc1ccc(NC(=S)Nc2cccc3cnccc23)cc1	i	i	i	i	i	i	nt
Cc1cc(NC(=O)CSc2nnc(C3COc4ccccc4O3)n2C)no1 (centres undefined)	21.5	i	i	i	i	i	i
COc1cc(-c2nnc(COC(=O)c3cccn3C)o2)cc(OC)c1OC	nt	nt	nt	nt	nt	i	nt
COc1cc(/C=N\NC(=O)c2ccc(-c3ccccc3)cc2)cc(OC)c1O	nt	nt	nt	nt	nt	i	nt
CCCOc1ccc(C(C)=O)cc1CN1CCOCC1	11.9	i	i	i	i	i	i
CN(C)CCCNS(=O)(=O)c1ccc(N2CCC(c3ccc(Cl)cc3)=N2)cc1	i	i	i	i	i	i	nt
CCc1ccccc1NC(=O)NC1CCCCCCC1	nt	nt	nt	nt	nt	i	nt
COc1cc(C=C2C(=O)OC(C)(C)OC2=O)ccc1OCC(=O)Nc1ccccc1	15.3	i	i	i	i	i	i
O=C(CNS(=O)(=O)c1ccccc1)Nc1ccc(F)cc1F	nt	nt	nt	nt	nt	i	nt
CCc1c(-c2n[nH]c(=S)n2Cc2ccccc2)csc1C	i	i	i	i	i	i	nt
CC(C)CCN1CCN(Cc2ccc(C#CC(C)(C)O)s2)CC1CCO (centres undefined)	11.4	i	i	i	i	i	i
Cc1ccc(Oc2c(CO)c(-c3ccccc3)nn2C)cc1	i	i	i	i	i	i	nt
CC(C)(C)c1ccc(/C=N/n2cnnc2)cc1	i	i	i	i	i	i	nt
Cc1ccc(CN(CC2CCCO2)C(=O)CN2C(=O)C(C(C)C)Oc3ccccc32)o1 (centres undefined)	i	i	i	i	i	i	nt
N#C/C(=C\c1ccc(OC(F)F)cc1)C(=O)N1CCCCC1	15	i	i	i	i	i	i
COc1ccc(CN(C)C(=S)Nc2ccc(Cl)cc2)cc1	i	i	i	i	i	i	nt
Cn1cnc2c1c(=O)n(Cc1cccc(Cl)c1)c(=O)n2C	nt	nt	nt	nt	nt	i	nt
COc1cc(C2=NOC(C(=O)NCc3cccs3)C2)cc(OC)c1OC (centres undefined)	11.1	i	i	i	i	i	15.3
NS(=O)(=O)c1ccc(CCNS(=O)(=O)c2ccccc2)cc1	i	i	i	i	i	i	nt
COc1ccccc1-c1nnc(SCC(=O)N2CCOCC2)o1	11.5	i	nt	i	i	i	i
CCC(=O)Oc1ccc(C(=O)Nc2ccc([N+](=O)[O-])cc2)cc1	12	i	i	i	i	i	i
SMILES	Wee1 stabilizer	RBBP9 inh	L929 necroptosis	p97 inhibitor	TNF necrop inh	M18AAP inhibitor	Wee1 degr conf
COc1cccc(/C=N/Nc2nc3ccccc3[nH]2)c1OC	i	i	i	i	i	i	nt
CCC(=O)Nc1cc(C(=O)O)ccc1S(=O)(=O)c1ccc(C)cc1	i	i	nt	i	i	i	nt
O=C(NC12CC3CC(CC(C3)C1)C2)c1cccnc1Cl	nt	nt	nt	nt	nt	i	nt
O=C(NCc1csc(-c2ccccc2)n1)c1cc(F)cc2c1OCOC2	15.0	i	i	i	i	i	i
COc1ccc(OCC(O)CNC(=O)Nc2cccc3ccccc23)cc1 (centres undefined)	i	i	i	i	i	i	nt
CCn1c(SCC(=O)NNC(=O)c2ccc(OC)cc2)nnc1C1CC1	nt	nt	nt	nt	nt	i	nt
